Data as given in ChEMBL document CHEMBL1141374 (J Med Chem, 2007).

How the values were obtained:
NCI-H522 = experiment: Growth inhibition in NCI-H522 cells; assay type: functional; details: Homo sapiens
NCI-H322M = experiment: Growth inhibition in NCI-H322M cells; assay type: functional; details: Homo sapiens
OVCAR-8 = experiment: Growth inhibition in OVCAR8 cells; assay type: functional; details: Homo sapiens
MCF7 = experiment: Growth inhibition in MCF7 cells; assay type: functional; details: Homo sapiens
[1] = Cytotoxicity against KB-3-1 cell line; assay type: cell-based; details: Homo sapiens
Outline: (§1)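 Log-phase cells were diluted to 20 000–30 000 cells/mL, seeded, and left to attach overnight. They were then exposed to compounds at 10^–5–10^–12 M for 72 h at 37 °C in 5% CO2. Viable cells were measured by MTT, with absorbance read at 595 nm. Each compound ran in triplicate in at least three independent assays. IC50 came from nonlinear regression, and average values were reported.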

T47D = experiment: Growth inhibition in T47D cells; assay type: functional; details: Homo sapiens
HCT-116 = experiment: Cytotoxicity against HCT116 cell line; assay type: cell-based; details: Homo sapiens; outline: as §1
EKVX = experiment: Growth inhibition in EKVX cells; assay type: functional; details: Homo sapiens
BT-549 = experiment: Growth inhibition in BT549 cells; assay type: functional; details: Homo sapiens
CAKI-1 = experiment: Growth inhibition in CAK1-1 cells; assay type: functional; details: Homo sapiens
Tubulin = experiment: Inhibition of tubulin polymerization; assay type: protein-complex assay, Homo sapiens
Outline: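 Kit-based assay run per the manufacturer's instructions. Tubulin (>99% pure, 3 mg/mL) in G-PEM buffer, in a prewarmed plate with compound at 0.03–30 μM. OD340 nm read every 60 s at 37 °C for 1 h.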

COLO 205 = experiment: Growth inhibition in COLO205 cells; assay type: functional; details: Homo sapiens
NCI-H460 = experiment: Growth inhibition in NCI-H460 cells; assay type: functional; details: Homo sapiens
SF-295 = experiment: Growth inhibition in SF295 cells; assay type: functional; details: Homo sapiens
786-0 = experiment: Growth inhibition in 786-0 cells; assay type: functional; details: Homo sapiens
[2] = Growth inhibition in MDA-MB-231/ATCC cells; assay type: functional; details: Homo sapiens
HCC 2998 = experiment: Growth inhibition in HCC2998 cells; assay type: functional; details: Homo sapiens
LOX IMVI = experiment: Growth inhibition in LOX IMVI cells; assay type: functional; details: Homo sapiens
ZR-75-1 = experiment: Cytotoxicity against ZR-75-1 cell line; assay type: cell-based; details: Homo sapiens; outline: as §1
PC-3 = experiment: Growth inhibition in PC3 cells; assay type: functional; details: Homo sapiens
SK-MEL-2 = experiment: Growth inhibition in SK-MEL-2 cells; assay type: functional; details: Homo sapiens
NCI-H226 = experiment: Growth inhibition in NCI-H226 cells; assay type: functional; details: Homo sapiens
SNB-75 = experiment: Growth inhibition in SNB75 cells; assay type: functional; details: Homo sapiens
M14 = experiment: Growth inhibition in M14 cells; assay type: functional; details: Homo sapiens
CCRF-CEM = experiment: Growth inhibition in CCRF-CEM cells; assay type: functional; details: Homo sapiens
SK-MEL-28 = experiment: Growth inhibition in SK-MEL-28 cells; assay type: functional; details: Homo sapiens
SN12C = experiment: Growth inhibition in SN12C cells; assay type: functional; details: Homo sapiens
OVCAR-4 = experiment: Growth inhibition in OVCAR4 cells; assay type: functional; details: Homo sapiens
K562 = experiment: Growth inhibition in K562 cells; assay type: functional; details: Homo sapiens
U-251 = experiment: Growth inhibition in U251cells; assay type: functional; details: Homo sapiens
HT-29 = experiment: Growth inhibition in HT29 cells; assay type: functional; details: Homo sapiens
KM12 = experiment: Growth inhibition in KM12 cells; assay type: functional; details: Homo sapiens
[3] = Growth inhibition in HCC15 cells; assay type: functional; details: Homo sapiens
A498 = experiment: Growth inhibition in A498 cells; assay type: functional; details: Homo sapiens
NCI/ADR-RES = experiment: Growth inhibition in NCI/ADR-RES cells; assay type: functional; details: Homo sapiens
HeLa = experiment: Cytotoxicity against HeLa cell line; assay type: cell-based; details: Homo sapiens; outline: as §1
TK-10 = experiment: Growth inhibition in TK10 cells; assay type: functional; details: Homo sapiens
[4] = Cytotoxicity against P-glycoprotein-overexpressing KB-V1 cell line; assay type: cell-based; details: Homo sapiens; outline: as §1
UO-31 = experiment: Growth inhibition in UO31 cells; assay type: functional; details: Homo sapiens
HOP-62 = experiment: Growth inhibition in HOP62 cells; assay type: functional; details: Homo sapiens
OVCAR-3 = experiment: Growth inhibition in OVCAR-3 cells; assay type: functional; details: Homo sapiens
SF-268 = experiment: Growth inhibition in SF268 cells; assay type: functional; details: Homo sapiens
RXF 393 = experiment: Growth inhibition in RXF393 cells; assay type: functional; details: Homo sapiens
[5] = Growth inhibition in HCC116 cells; assay type: functional; details: Homo sapiens
IGROV-1 = experiment: Growth inhibition in IGROV1 cells; assay type: functional; details: Homo sapiens
SF-539 = experiment: Growth inhibition in SF539 cells; assay type: functional; details: Homo sapiens
SW-620 = experiment: Growth inhibition in SW620 cells; assay type: functional; details: Homo sapiens
SK-OV-3 = experiment: Growth inhibition in SKOV3 cells; assay type: functional; details: Homo sapiens
SK-MEL-5 = experiment: Growth inhibition in SK-MEL-5 cells; assay type: functional; details: Homo sapiens
A549 = experiment: Growth inhibition in A549 cells; assay type: functional; details: Homo sapiens
UACC-62 = experiment: Growth inhibition in UACC62 cells; assay type: functional; details: Homo sapiens
HL-60 = experiment: Growth inhibition in HL60 cells; assay type: functional; details: Homo sapiens
DU-145 = experiment: Growth inhibition in DU145 cells; assay type: functional; details: Homo sapiens
[6] = Growth inhibition in HS 578T cells; assay type: functional; details: Homo sapiens
OVCAR-5 = experiment: Growth inhibition in OVCAR5 cells; assay type: functional; details: Homo sapiens
HOP-92 = experiment: Growth inhibition in HOP92 cells; assay type: functional; details: Homo sapiens
ACHN = experiment: Growth inhibition in ACHN cells; assay type: functional; details: Homo sapiens
NCI-H23 = experiment: Growth inhibition in NCI-H23 cells; assay type: functional; details: Homo sapiens
SNB-19 = experiment: Growth inhibition in SNB19 cells; assay type: functional; details: Homo sapiens
MDA-MB-435 = experiment: Growth inhibition in MDA-MB-435 cells; assay type: functional; details: Homo sapiens
UACC-257 = experiment: Growth inhibition in UACC257 cells; assay type: functional; details: Homo sapiens

## COc1cc(-c2nncn2-c2ccc3c(ccn3C)c2)cc(OC)c1OC
NCI-H522
  GI50: < 0.01 µM
NCI-H322M
  GI50: < 0.01 µM
OVCAR-8
  GI50: 0.0427 µM
MCF7
  GI50: 0.0437 µM
[1]
  IC50: 0.0099 µM
T47D
  GI50: 0.0447 µM
HCT-116
  IC50: 0.00739 µM
EKVX
  GI50: < 0.01 µM
BT-549
  GI50: 0.0372 µM
CAKI-1
  GI50: < 0.01 µM
Tubulin
  IC50: 3 µM
COLO 205
  GI50: 0.0288 µM
NCI-H460
  GI50: 0.0331 µM
SF-295
  GI50: < 0.01 µM
786-0
  GI50: 0.0324 µM
[2]
  GI50: 0.0309 µM
HCC 2998
  GI50: 0.024 µM
LOX IMVI
  GI50: 0.0562 µM
ZR-75-1
  IC50: 0.0238 µM
PC-3
  GI50: 0.0195 µM
SK-MEL-2
  GI50: 0.166 µM
NCI-H226
  GI50: 85.1 µM
SNB-75
  GI50: 0.0129 µM
M14
  GI50: 0.0186 µM
CCRF-CEM
  GI50: 0.0324 µM
SK-MEL-28
  GI50: < 0.01 µM
SN12C
  GI50: 0.0631 µM
OVCAR-4
  GI50: 1.05 µM
K562
  GI50: 0.0148 µM
U-251
  GI50: 0.0331 µM
HT-29
  GI50: 0.0229 µM
KM12
  GI50: < 0.01 µM
[3]
  GI50: 0.0355 µM
A498
  GI50: 0.0158 µM
NCI/ADR-RES
  GI50: 0.0209 µM
HeLa
  IC50: 0.00873 µM
TK-10
  GI50: < 0.01 µM
[4]
  IC50: 0.0208 µM
UO-31
  GI50: 0.0324 µM
HOP-62
  GI50: 0.0186 µM
OVCAR-3
  GI50: < 0.01 µM
SF-268
  GI50: < 0.01 µM
RXF 393
  GI50: < 0.01 µM
[5]
  GI50: 0.0309 µM
IGROV-1
  GI50: 0.0355 µM
SF-539
  GI50: < 0.01 µM
SW-620
  GI50: 0.0339 µM
SK-OV-3
  GI50: 0.0316 µM
SK-MEL-5
  GI50: 0.0141 µM
A549
  GI50: 0.0372 µM
UACC-62
  GI50: < 0.01 µM
HL-60
  GI50: 0.0417 µM
DU-145
  GI50: < 0.01 µM
[6]
  GI50: 0.0162 µM
OVCAR-5
  GI50: 0.0479 µM
HOP-92
  GI50: 0.0832 µM
ACHN
  GI50: 0.0347 µM
NCI-H23
  GI50: 0.0457 µM
SNB-19
  GI50: 0.0447 µM
MDA-MB-435
  GI50: < 0.01 µM
UACC-257
  GI50: 0.245 µM
